Assay results as given in ChEMBL document CHEMBL2176922, “Benzofuroxane derivatives as multi-effective agents for the treatment of cardiovascular diabetic complications. Synthesis, functional evaluation, and molecular modeling studies” (J Med Chem, 2012).
The source made the active and inactive calls. The rule behind the calls is not given here.

Assays:
[1] = target: Aldo-keto reductase family 1 member B1 (Rattus norvegicus, UniProt P07943); assay: Inhibition of Sprague-Dawley albino rat lens ALR2 by spectrophotometry; format: tissue-based, Lens of camera-type eye
Liver = assay: Induction of NO generation in Sprague-Dawley albino rat liver homogenate at 10^-4 M after 1 hr by Griess reaction; format: functional, tissue-based
Summary of the method: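 Rat liver rinsed in ice-cold sucrose buffer (100 mM K2HPO4, 1 mM EDTA, 1.15% KCl, 0.25 M sucrose, 0.1% EtOH, pH 7.4), homogenized 1/6 w/v, gauze-filtered, spun 600g 10 min at 0 °C to remove nuclei. Incubated with compound 1 h at 37 °C; nitrite measured by Griess reaction at 543 nm, given as % NO2− (mol/mol) relative to compound added. At least two determinations in triplicate.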

Brain = assay: Antioxidant activity in Sprague-Dawley albino rat brain homogenate assessed as inhibition of hydroxyl radical dependent lipoperoxidation measuring malondialdehyde production at 100 uM after 30 mins by TBARS assay; format: functional, tissue-based
Summary of the method: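 Rat brain homogenized 10% (w/v) in phosphate buffer pH 7.4; 100 μL homogenate with 20 μM FeCl3 and 100 μM ascorbic acid (final), test compound at 100 μM final, 1 mL, 30 min at 37 °C. TBA/HCl added, boiled 10 min, n-butanol extraction, A532; TBARS as nmol MDA per 10 mg wet tissue vs tetramethoxypropane standard curve. At least two determinations in triplicate.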

Rattus norvegicus = species on record: Rattus norvegicus; assay: Inhibition of Aldehyde reductase in Sprague-Dawley albino rat at 100 uM
Summary of the method: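 Rat kidney ALR1 at 37 °C with 20 mM sodium D-glucuronate and 0.12 mM NADPH (stock levels), dialyzed enzyme, 0.1 M sodium phosphate pH 7.2; rate calibrated to 0.015 absorbance unit/min. NADPH oxidation followed at 340 nm; blank without substrate. Percent inhibition at 100 μM.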

[2] = target: Aldo-keto reductase family 1 member B1 (Rattus norvegicus) (UniProt P07943); assay: Ratio of KM07100 IC50 to compound IC50 for Sprague-Dawley albino rat lens ALR2; format: tissue-based; settings: Lens of camera-type eye

For `COc1ccc(COc2ccc3c(c2)no[n+]3[O-])cc1`, the IC50 [1] was 4.52 µM, the Activity (Liver) was 2% and the inhibition (Brain) was “Active”. For the same molecule, the inhibition (Rattus norvegicus) was “inactive”.

With `[O-][n+]1onc2cc(OCc3ccc(F)cc3)ccc21` the IC50 [1] was 0.82 µM, the Activity (Liver) was “inactive” and the inhibition (Brain) was “Active”. The inhibition (Rattus norvegicus) was “inactive”.

For `[O-][n+]1onc2cc(OCc3ccc(Br)cc3)ccc21`, the IC50 [1] was 7.36 µM, the Activity (Liver) was 2% and the inhibition (Brain) was “Active”. For the same molecule, the inhibition (Rattus norvegicus) was 19%.

`[O-][n+]1onc2cc(OCc3ccc(C(F)(F)F)cc3)ccc21` was tested, and the IC50 [1] was 1.94 µM, the Activity (Liver) was 2% and the inhibition (Brain) was “Active”. It also gave an inhibition (Rattus norvegicus) of 14%.

In the case of `[O-][n+]1onc2cc(OCc3ccc(Br)cc3F)ccc21`, the IC50 [1] is reported as 1.41 µM, the Activity (Liver) is reported as “inactive” and the inhibition (Brain) is reported as “Active”. The inhibition (Rattus norvegicus) was “inactive”.

With `[O-][n+]1onc2cc(OCc3ccc4ccccc4c3)ccc21` the IC50 [1] was 1.43 µM, the Activity (Liver) was 2% and the inhibition (Brain) was “Active”. For the same molecule, the inhibition (Rattus norvegicus) was 35%.

For `O=[N+]([O-])c1cccc(COc2ccc3c(c2)no[n+]3[O-])c1`, the IC50 [1] was 0.46 µM, the Activity (Liver) was 2% and the inhibition (Brain) was “Active”. It also gave an inhibition (Rattus norvegicus) of 5%.

With `[O-][n+]1onc2cc(OCCc3ccccc3)ccc21` the IC50 [1] was 5.9 µM, the Activity (Liver) was 2% and the inhibition (Brain) was “Active”. The inhibition (Rattus norvegicus) was 11%.

In the case of `[O-][n+]1onc2cc(OCc3nc4ccccc4s3)ccc21`, the IC50 [1] is reported as 0.42 µM, the Activity (Liver) is reported as “inactive” and the inhibition (Brain) is reported as “Active”. It also gave an inhibition (Rattus norvegicus) of 38%.

`Cc1c(C)c2c(c(C)c1O)CC[C@@](C)(CCC[C@H](C)CCC[C@H](C)CCCC(C)C)O2` was tested, and the inhibition (Brain) was “Active”.

In the case of `[O-][n+]1onc2cc(OCc3ccc(Cl)cc3)ccc21`, the IC50 [1] is reported as 0.92 µM, the Activity (Liver) is reported as 2% and the inhibition (Brain) is reported as “Active”. For the same molecule, the inhibition (Rattus norvegicus) was 19%.

With `Cc1ccc(COc2ccc3c(c2)no[n+]3[O-])cc1` the IC50 [1] was 0.83 µM, the Activity (Liver) was 2% and the inhibition (Brain) was “Active”. For the same molecule, the inhibition (Rattus norvegicus) was 24%.

Work on `[O-][n+]1onc2cc(OCc3ccccc3)ccc21` yielded an IC50 [1] of 0.99 µM, a Ratio IC50 [2] of 36 and an Activity (Liver) of 2%. It also gave an inhibition (Brain) of 50% and an inhibition (Rattus norvegicus) of 26%.

For `O=S(=O)(Oc1ccc2nonc2c1)c1ccc(Cl)s1`, the inhibition (Rattus norvegicus) was 20%.
